Screening results deposited in PubChem BioAssay by The Scripps Research Institute Molecular Screening Center.
PRMT1 FP inh: blocks human protein arginine methyltransferase 1; recombinant PRMT1, activity-based probe fluorescence polarization; AID 652257; inhibition, % at 2.79 µM; actives 1.3% (n = 370,000); Q99873;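 active = inhibition above about 21% made by adding two undisclosed values, limit read from the data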
PAD4 FP inh: inhibitors of human PAD4; Q9UM07; recombinant PAD4, RCA probe fluorescence polarization; inhibition, % at 6.36 µM; actives 0.41% (n = 330,000);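 active = percent inhibition above a cutoff equal to the mean of all tested compounds plus 3 SD, cut at about 15% in these data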
GSTO1 counter: blocks human GSTO1 in RBBP9 counter-screen; inhibition, % at 5.96 µM; recombinant GSTO1, activity-based probe fluorescence polarization; actives 1.1% (n = 300,000); AID 1974;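 active = inhibition above the campaign mean inhibition plus 3 SD, cut at about 35% in these data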
Target sequence (P78417 whole entry, looked up): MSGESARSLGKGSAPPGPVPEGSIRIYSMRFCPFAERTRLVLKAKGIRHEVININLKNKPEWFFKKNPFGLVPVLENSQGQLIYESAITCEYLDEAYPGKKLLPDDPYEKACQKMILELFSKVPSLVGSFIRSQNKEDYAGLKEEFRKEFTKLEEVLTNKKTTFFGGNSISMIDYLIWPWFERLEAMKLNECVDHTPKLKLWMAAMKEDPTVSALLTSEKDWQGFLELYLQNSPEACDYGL
RBBP9 inhibitor: human RBBP9 hydrolase inhibition; inhibition, % at 7.94 µM; actives 0.2% (n = 220,000); AID 1515; O75884; recombinant RBBP9, FP-Rh probe fluorescence polarization;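 active = inhibition above the campaign mean of all tested compounds plus 3 SD, cut at about 14% in these data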
Target sequence (O75884 whole entry, looked up): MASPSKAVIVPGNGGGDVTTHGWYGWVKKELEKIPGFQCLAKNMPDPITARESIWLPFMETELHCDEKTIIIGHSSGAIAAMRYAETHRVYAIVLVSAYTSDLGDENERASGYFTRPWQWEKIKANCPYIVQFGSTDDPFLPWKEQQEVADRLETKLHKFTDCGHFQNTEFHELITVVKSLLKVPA
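Test system: recombinant human RBBP9; Timing: 30 min then 45 min, 25 °C; Detection: fluorescence polarization; Control set: RBBP9 with DMSO as uninhibited control, no-protein wells as full inhibition; Compound dosing: one concentration, 7.94 µM nominal, 0.794% DMSO; Probe or stimulus: FP-Rh activity-based probe, 375 nM before mixing.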
SIAE primary: blocks human sialic acid acetylesterase; Q9HAT2; AID 1053197; inhibition, % at 9.66 µM; actives 0.69% (n = 370,000); SIAE FP-Rh probe binding, fluorescence polarization;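 active = inhibition above a cutoff: mean of compounds within the control limits plus 3 SD of those, cut at about 17% in these data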
GSTO1 inh conf: GSTO1 (human) inhibition, confirmation; shares compounds with GSTO1 counter; recombinant GSTO1, probe fluorescence polarization; inhibition, % at 5.96 µM; actives 54% (n = 2,400);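 active = inhibition above the primary screen's cutoff, its mean inhibition plus 3 SD, cut at about 35% in these data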;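 also: loss of polarization as inhibitors block binding of rhodamine sulfonate ester activity probe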
GSTO1 ABPP inh: inhibitors of recombinant human GSTO1 | shares compounds with GSTO1 counter | gel ABPP SE-Rh probe fluorescence | inhibition, % at 1 µM | actives 30% (n = 130) | AID 463110;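 active = inhibition of the enzyme GSTO1 above about 75%, limit read from the data; inactive = inhibition below that limit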
Numbers stand for hits. Rows were chosen to be rich in hits. Some 2.7% of all compounds tested hit in one or more screens of this group.

What do the screens show for `CC(=O)c1ccc(N2CCN(S(=O)(=O)c3csc(C(N)=O)c3)CC2)cc1`?
PRMT1 FP inh: inactive; PAD4 FP inh: inactive; GSTO1 counter: inactive; SIAE primary: inactive

What do the screens show for `O=C(Nc1ccccc1Cl)C(Cl)C(=O)c1ccccc1` (centres undefined)?
PRMT1 FP inh: inactive; RBBP9 inhibitor: inactive; SIAE primary: inactive

How did Clc1ccc(-c2nc3ccc(Cl)cn3c2Cc2ccsc2)cc1 do in these assays?
PRMT1 FP inh: inactive; SIAE primary: inactive

What do the screens show for `O=C1/C(=C/c2ccccc2)SC(=S)N1CCCC(=O)N1CCCCC1CCO` (centres undefined)?
PRMT1 FP inh: inactive; PAD4 FP inh: inactive; GSTO1 counter: inactive; SIAE primary: inactive

Results for O=c1[nH][nH]c(=S)n1C1CCCCC1 ?
PAD4 FP inh: inactive; GSTO1 counter: inactive; RBBP9 inhibitor: inactive

Results for COc1cc(NCCCCCCCN)c2ncccc2c1 ?
PAD4 FP inh: 27; GSTO1 counter: 46; RBBP9 inhibitor: inactive; GSTO1 inh conf: 60

How did O=C(O)CC1S/C(=N/N=C/c2ccc(-c3ccc(Cl)cc3[N+](=O)[O-])o2)NC1=O (centres undefined) do in these assays?
PRMT1 FP inh: inactive; PAD4 FP inh: inactive; GSTO1 counter: 50; RBBP9 inhibitor: inactive; SIAE primary: inactive; GSTO1 inh conf: inactive

How did COc1ccc(OC)c(C2CC(=O)N3CN(c4ccccc4)CSC3=C2C#N)c1 (centres undefined) do in these assays?
PRMT1 FP inh: inactive; PAD4 FP inh: inactive; GSTO1 counter: inactive; RBBP9 inhibitor: inactive; SIAE primary: inactive

What do the screens show for `CCCCC[n+]1ccn(C2=C([O-])c3ccccc3C(=O)/C2=N\S(=O)(=O)c2ccc(Br)cc2)c1`?
PRMT1 FP inh: inactive; PAD4 FP inh: inactive; GSTO1 counter: 47; RBBP9 inhibitor: inactive; SIAE primary: inactive; GSTO1 inh conf: inactive

Results for CC1C(=O)N2CCCc3cc(NC(=O)C(=O)NCCc4ccc(F)cc4)cc1c32 (centres undefined) ?
PRMT1 FP inh: inactive; PAD4 FP inh: inactive; GSTO1 counter: inactive; SIAE primary: inactive

What do the screens show for `O=C(NCCc1ccc(O)c(O)c1)C1COc2ccccc2O1` (centres undefined)?
PRMT1 FP inh: inactive; PAD4 FP inh: inactive; GSTO1 counter: 55; SIAE primary: inactive; GSTO1 inh conf: inactive

Results for COc1ccc(NS(=O)(=O)c2ccc(Cl)c(NC(=O)c3cccnc3Cl)c2)cc1 ?
PRMT1 FP inh: inactive; PAD4 FP inh: inactive; GSTO1 counter: inactive; RBBP9 inhibitor: inactive; SIAE primary: inactive

How did CO[C@H]1/C=C/O[C@@]2(C)Oc3c(C)c(O)c4c(O)c(c(C=NN5CCN(C)CC5)c(O)c4c3C2=O)NC(=O)/C(C)=C\C=C\[C@H](C)[C@H](O)[C@@H](C)[C@@H](O)[C@@H](C)[C@H](OC(C)=O)[C@@H]1C do in these assays?
PRMT1 FP inh: inactive; PAD4 FP inh: inactive; GSTO1 counter: 62; SIAE primary: inactive; GSTO1 inh conf: 55

What do the screens show for `COc1ccc(C(=O)CSc2nc(SC)ns2)cc1OC`?
PRMT1 FP inh: inactive; PAD4 FP inh: inactive; GSTO1 counter: inactive; RBBP9 inhibitor: inactive; SIAE primary: inactive

What do the screens show for `CC(=O)c1cc(O)c2ccccc2c1O`?
PRMT1 FP inh: 45; PAD4 FP inh: inactive; GSTO1 counter: 46; RBBP9 inhibitor: inactive; SIAE primary: inactive; GSTO1 inh conf: 39

What do the screens show for `COC(=O)c1ccc(S(=O)(=O)N2CCc3ccccc32)cc1`?
PRMT1 FP inh: inactive; PAD4 FP inh: inactive; GSTO1 counter: inactive; SIAE primary: inactive

Results for Cc1cc([N+](=O)[O-])nn1Cc1ccc(C(=O)N/N=C/c2ccc(F)cc2)cc1 ?
PRMT1 FP inh: inactive; PAD4 FP inh: inactive; GSTO1 counter: inactive; RBBP9 inhibitor: inactive; SIAE primary: inactive

How did O=C(/C=C/c1ccc(O)cc1)c1ccc(NC2=C(N3CCCCC3)C(=O)c3ccccc3C2=O)cc1 do in these assays?
PRMT1 FP inh: inactive; PAD4 FP inh: inactive; GSTO1 counter: 65.1; RBBP9 inhibitor: inactive; SIAE primary: inactive; GSTO1 inh conf: 51.3

Results for CC1OC(Nc2cccc3ccccc23)C(O)C(O)C1O (centres undefined) ?
PRMT1 FP inh: 29.3; PAD4 FP inh: inactive; GSTO1 counter: 49.0; RBBP9 inhibitor: inactive; SIAE primary: inactive; GSTO1 inh conf: inactive

Results for Cc1ccc(NC2=C(N3CCCCC3)C(=O)c3ccccc3C2=O)cc1 ?
PRMT1 FP inh: inactive; PAD4 FP inh: inactive; GSTO1 counter: 65.2; RBBP9 inhibitor: inactive; SIAE primary: inactive; GSTO1 inh conf: 45.5

Results for O=[N+]([O-])c1cccc(CN2CCC(Cc3ccccc3)CC2)c1 ?
PRMT1 FP inh: inactive; PAD4 FP inh: inactive; GSTO1 counter: inactive; SIAE primary: inactive

What do the screens show for `NS(=O)(=O)c1ccc(CCNC(=O)NC2(C(F)(F)F)Oc3ccccc3O2)cc1`?
PRMT1 FP inh: inactive; PAD4 FP inh: inactive; GSTO1 counter: 47.5; RBBP9 inhibitor: inactive; SIAE primary: inactive; GSTO1 inh conf: inactive

How did COc1ccc(C(=O)OCC(=O)c2ccc(C3CCCCC3)cc2)cc1 do in these assays?
PRMT1 FP inh: inactive; PAD4 FP inh: inactive; GSTO1 counter: inactive; RBBP9 inhibitor: inactive; SIAE primary: inactive

What do the screens show for `CC(C)[n+]1ccn(C2=C([O-])c3ccccc3C(=O)/C2=N\S(=O)(=O)c2ccccc2)c1`?
PRMT1 FP inh: inactive; PAD4 FP inh: inactive; GSTO1 counter: 61; RBBP9 inhibitor: inactive; SIAE primary: inactive; GSTO1 inh conf: 57

Results for CC(C)c1ccc(S(=O)(=O)/N=C2\C=C(NS(=O)(=O)c3ccccc3)C(=O)c3ccccc32)cc1 ?
PRMT1 FP inh: inactive; PAD4 FP inh: inactive; GSTO1 counter: 79; SIAE primary: inactive; GSTO1 inh conf: 75

Results for CCCCC[n+]1ccn(C2=C([O-])c3ccccc3C(=O)/C2=N\S(=O)(=O)c2ccccc2)c1 ?
PRMT1 FP inh: inactive; PAD4 FP inh: inactive; GSTO1 counter: 75; RBBP9 inhibitor: inactive; SIAE primary: inactive; GSTO1 inh conf: 59

How did COc1ccc(/C=N/NC(=O)c2ccn[nH]2)cc1CSc1ccccn1 do in these assays?
PRMT1 FP inh: inactive; PAD4 FP inh: inactive; GSTO1 counter: 46.7; SIAE primary: inactive; GSTO1 inh conf: inactive

Results for O=c1cc(CCl)nc2sc3ccccc3n12 ?
PRMT1 FP inh: inactive; PAD4 FP inh: inactive; GSTO1 counter: 89.3; RBBP9 inhibitor: inactive; SIAE primary: inactive; GSTO1 inh conf: 100.1; GSTO1 ABPP inh: 87.0

Results for Cc1ccc(-c2cc(-c3ccc(F)cc3)nc(N)c2C#N)o1 ?
PRMT1 FP inh: inactive; PAD4 FP inh: inactive; GSTO1 counter: inactive; RBBP9 inhibitor: inactive; SIAE primary: inactive

Results for O=C(C=Cc1ccccc1)c1cc(Br)ccc1O ?
PRMT1 FP inh: inactive; SIAE primary: inactive

How did COc1ccccc1C(=O)Nc1nc2ccccc2s1 do in these assays?
PRMT1 FP inh: inactive; PAD4 FP inh: inactive; GSTO1 counter: inactive; SIAE primary: inactive
